Assay results published in ChEMBL document CHEMBL1134972, “Discovery of a potent and selective COX-2 inhibitor in the alkoxy lactone series with optimized metabolic profile” (Bioorg Med Chem Lett, 2002).

Assays:
[1] = Cmax in rat; type: ADME, organism-based; details: in vivo
Outline: (§1)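 Rat pharmacokinetics at a 10 mg/kg dose, reporting half-life, Cmax (μM) and bioavailability (%).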

[2] = Half-life in rat; type: ADME, organism-based; details: in vivo; outline: as §1
[3] = biological target: Prostaglandin G/H synthase 1 (Homo sapiens, UniProt P23219); test: In vitro inhibitory potency against Prostaglandin G/H synthase 1 in human whole blood assay; type: tissue-based
Rattus norvegicus [4] = organism: Rattus norvegicus; test: Antiinflammatory activity by using Rat hyperalgesia assay; type: functional
Outline: (§2)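 Rat in vivo models (paw edema, pyresis, hyperalgesia, adjuvant arthritis), with activity expressed as ED50 in mg/kg.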

Rattus norvegicus [5] = test: Antiinflammatory activity by using Rat paw edema assay; type: functional; outline: as §2
Rattus norvegicus [6] = organism: Rattus norvegicus; test: Antiinflammatory activity by using Rat pyresis assay; type: functional; outline: as §2
Rattus norvegicus [7] = organism: Rattus norvegicus; test: Antiinflammatory activity by using Rat adjuvant arthritis assay; type: functional; outline: as §2
[8] = Bioavailability in rat; type: ADME, organism-based; details: in vivo; outline: as §1
[9] = biological target: T1, Prostaglandin G/H synthase 2 (Homo sapiens, UniProt P35354); test: In vitro inhibitory potency against Prostaglandin G/H synthase 2 in human whole blood assay; type: tissue-based
T1 sequence (P35354 whole entry): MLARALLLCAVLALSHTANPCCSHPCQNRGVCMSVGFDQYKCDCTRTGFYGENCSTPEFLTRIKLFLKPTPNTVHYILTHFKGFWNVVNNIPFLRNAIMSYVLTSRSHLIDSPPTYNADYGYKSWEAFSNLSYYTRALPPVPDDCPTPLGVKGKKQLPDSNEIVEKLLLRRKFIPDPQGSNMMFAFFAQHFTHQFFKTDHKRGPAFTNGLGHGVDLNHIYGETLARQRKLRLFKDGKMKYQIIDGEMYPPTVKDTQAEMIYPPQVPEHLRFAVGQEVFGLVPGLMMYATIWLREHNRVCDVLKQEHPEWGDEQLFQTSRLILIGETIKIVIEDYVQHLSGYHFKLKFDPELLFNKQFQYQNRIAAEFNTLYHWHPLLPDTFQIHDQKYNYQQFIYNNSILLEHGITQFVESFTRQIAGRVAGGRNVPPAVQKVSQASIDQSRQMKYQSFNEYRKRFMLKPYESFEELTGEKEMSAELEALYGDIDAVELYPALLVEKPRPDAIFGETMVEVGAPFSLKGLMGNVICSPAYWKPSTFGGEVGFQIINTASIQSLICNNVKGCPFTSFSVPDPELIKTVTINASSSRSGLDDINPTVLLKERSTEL

Prostaglandin G/H synthase 1, sequence (P23219 whole entry): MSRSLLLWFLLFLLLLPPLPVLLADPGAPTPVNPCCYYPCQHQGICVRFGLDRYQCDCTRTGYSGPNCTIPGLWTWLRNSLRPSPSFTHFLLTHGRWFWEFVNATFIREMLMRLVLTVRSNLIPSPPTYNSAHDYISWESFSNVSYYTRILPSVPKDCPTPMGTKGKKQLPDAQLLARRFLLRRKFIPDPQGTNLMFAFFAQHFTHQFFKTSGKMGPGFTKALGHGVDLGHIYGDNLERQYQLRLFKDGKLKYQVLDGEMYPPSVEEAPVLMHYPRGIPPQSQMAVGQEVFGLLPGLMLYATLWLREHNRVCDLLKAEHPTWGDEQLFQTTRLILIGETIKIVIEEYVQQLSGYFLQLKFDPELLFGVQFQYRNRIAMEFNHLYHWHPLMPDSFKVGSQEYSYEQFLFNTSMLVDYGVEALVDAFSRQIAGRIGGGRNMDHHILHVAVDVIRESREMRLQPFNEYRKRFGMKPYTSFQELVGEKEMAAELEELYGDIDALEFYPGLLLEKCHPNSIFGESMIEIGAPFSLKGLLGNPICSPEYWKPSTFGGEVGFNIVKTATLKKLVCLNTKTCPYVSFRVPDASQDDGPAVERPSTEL

Row | SMILES | half-life [2] [h] | IC50 ([3]; read-out: IC50) [µM] | IC50 [3] | bioavailability [8] [%] | IC50 [9] [µM] | Cmax [1] [µM] | ED50 (Rattus norvegicus [4]) [mg/kg] | ED50 (Rattus norvegicus [5]) [mg/kg] | ED50 (Rattus norvegicus [6]) [mg/kg] | ED50 (Rattus norvegicus [7]) [mg/kg]
1 | CC(C)OC1=C(c2ccc(S(C)(=O)=O)cc2)C(C)(C)OC1=O | 7.1 | > 100 |  |  |  | 15 | 0.8 | 0.8 | 0.3 | 0.3
2 | CC(C)OC1=C(c2ccc(S(C)(=O)=O)cc2)C(C)(CC(F)(F)F)OC1=O (stereo not given) |  |  | Not Active |  |  |  |  |  |  | 
3 | COc1ccc2c(c1)c(CC(=O)O)c(C)n2C(=O)c1ccc(Cl)cc1 [INDOMETHACIN] |  |  |  |  |  |  | 1.4 | 2 | 1 | 0.2
4 | CS(=O)(=O)c1ccc(C2=C(c3ccccc3)C(=O)OC2)cc1 [ROFECOXIB] |  |  |  |  |  |  | 1 | 1.5 | 0.2 | 0.8

Further lines, with some results ahead:

Row | half-life [2] [h] | IC50 ([3]; read-out: IC50) [µM] | IC50 [3] | bioavailability [8] [%] | IC50 [9] [µM] | SMILES | Cmax [1] [µM] | ED50 (Rattus norvegicus [4]) [mg/kg] | ED50 (Rattus norvegicus [5]) [mg/kg] | ED50 (Rattus norvegicus [6]) [mg/kg] | ED50 (Rattus norvegicus [7]) [mg/kg]
5 | 2 | > 86 |  | 100 | 0.4 | CC[C@]1(C)OC(=O)C(OC(C)C)=C1c1ccc(S(C)(=O)=O)cc1 | 1.7 | 0.7 | 1.2 | 0.7 | 3.3
6 | < 2 | > 100 |  |  | 0.5 | CC[C@@]1(C)OC(=O)C(OC(C)C)=C1c1ccc(S(C)(=O)=O)cc1 (single isomer, unassigned) |  |  | 4.5 | 4.9 | 
